Experimental findings from ChEMBL document CHEMBL1143029, “Heme oxygenase inhibition by 2-oxy-substituted 1-(1H-imidazol-1-yl)-4-phenylbutanes: effect of halogen substitution in the phenyl ring” (Bioorg Med Chem, 2007) are described below.

For one test, the species on record is Rattus norvegicus. Kind of test: Selectivity index, ratio of IC50 for Sprague-Dawley rat brain HO2 to IC50 for Sprague-Dawley rat spleen HO1. The test is classed as tissue-based. In outline:
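Ratio of IC50(HO-2) to IC50(HO-1). HO-2 comes from Sprague-Dawley rat brain microsomes and HO-1 from spleen microsomes. Both were assayed identically: methemalbumin substrate, 10 min inhibitor pre-incubation at 37 °C, 15 min reaction with 1 mM NADPH, and CO measured by GC. Each IC50 was derived from sigmoidal dose–response fits of percent-control activity.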

Another test deals with T1, Heme oxygenase 2 (Rattus norvegicus, UniProt P23711).
T1 sequence (P23711 whole entry): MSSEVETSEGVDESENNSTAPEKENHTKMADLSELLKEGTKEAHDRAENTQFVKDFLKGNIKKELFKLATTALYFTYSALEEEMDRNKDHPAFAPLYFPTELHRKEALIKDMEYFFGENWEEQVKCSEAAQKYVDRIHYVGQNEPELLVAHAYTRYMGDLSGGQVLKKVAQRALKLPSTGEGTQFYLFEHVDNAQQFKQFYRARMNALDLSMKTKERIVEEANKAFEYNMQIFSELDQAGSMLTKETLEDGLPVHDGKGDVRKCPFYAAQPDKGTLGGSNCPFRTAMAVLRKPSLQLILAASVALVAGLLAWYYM
Kind of test: Inhibition of Sprague-Dawley rat brain microsome HO2.

Another test has as its target T2, Heme oxygenase 1 (Rattus norvegicus, UniProt P06762).
T2 sequence (P06762 whole entry): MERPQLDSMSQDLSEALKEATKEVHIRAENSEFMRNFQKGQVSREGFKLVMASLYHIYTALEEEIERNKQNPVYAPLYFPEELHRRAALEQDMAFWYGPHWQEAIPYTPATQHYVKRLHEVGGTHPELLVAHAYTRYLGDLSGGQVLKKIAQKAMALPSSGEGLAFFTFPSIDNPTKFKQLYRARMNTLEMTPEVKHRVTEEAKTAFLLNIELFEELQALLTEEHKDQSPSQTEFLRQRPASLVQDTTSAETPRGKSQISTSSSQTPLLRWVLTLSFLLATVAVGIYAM
Kind of test: Inhibition of Sprague-Dawley rat spleen microsome HO1. Format: microsomes.

The target of test [1] is T3, Heme oxygenase 2 (Rattus norvegicus) (UniProt P23711).
T3 sequence (whole entry): T1 sequence (P23711 whole entry)
The test is described as follows: Inhibition of Sprague-Dawley rat brain microsome HO2 at 100 uM relative to control. Summed up:
(§1)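 Spleen (HO-1) or brain (HO-2) microsomes from Sprague-Dawley rats, at 1 mg/mL protein in 100 mM phosphate buffer pH 7.4 with methemalbumin (heme–albumin) as substrate. Inhibitor hydrochloride pre-incubated 10 min at 37 °C, then 1 mM NADPH added for 15 min at 37 °C. Stopped by freezing on dry ice. CO formed measured by gas chromatography; activity given as percent of no-inhibitor control.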

The target of test [2] is T4, Heme oxygenase 1 (Rattus norvegicus) (UniProt P06762).
T4 sequence (whole entry): T2 sequence (P06762 whole entry)
Kind of test: Inhibition of Sprague-Dawley rat spleen microsome HO1 at 0.1 uM relative to control. The test is classed as microsomes. Summed up: as §1

Test [3] has as its target T3, Heme oxygenase 2 (Rattus norvegicus). Kind of test: Inhibition of Sprague-Dawley rat brain microsome HO2 at 0.1 uM relative to control. In outline:
as §1

The target in test [4] is T4, Heme oxygenase 1 (Rattus norvegicus). As to conditions: Sprague-Dawley, Spleen, Microsome, 100 uM.
The target is the same in test [5]. The test is described as follows: Inhibition of Sprague-Dawley rat spleen microsome HO1 at 0.01 uM relative to control. Format: microsomes.

`Ic1ccc(CCC2(Cn3ccnc3)OCCO2)cc1`: in the test filed under Rattus norvegicus, the Ratio IC50 is greater than 27. For the same compound, the IC50 was greater than 100 µM at Heme oxygenase 2 and 3.7 µM on Heme oxygenase 1.
In the case of `c1ccc(CCC2(Cn3ccnc3)OCCO2)cc1`, the IC50 against Heme oxygenase 2 is greater than 100 µM.
For `O=C(CCc1ccc(I)cc1)Cn1ccnc1`, the Ratio IC50 in the test listed under Rattus norvegicus came out at 16.4. Further, the inhibition amounted to 60% in test [1], 44% in test [2], 10% in test [3] and 80% in test [4].
Consider `OC(CCc1ccccc1)Cn1ccnc1` (stereo not given), for which the Ratio IC50 in the test filed under Rattus norvegicus was found to be 2.6. This compound yielded an IC50 against Heme oxygenase 1 of 6.2 µM.
Regarding `OC(CCc1ccc(Br)cc1)Cn1ccnc1` (stereo not given), the inhibition in test [5] is 8%; in test [2] it was 55%.
Turning to `Clc1ccc(CCC2(Cn3ccnc3)OCCO2)cc1`, the Ratio IC50 in the test filed under Rattus norvegicus was greater than 23.2. In addition, on Heme oxygenase 1, half-maximal inhibition (IC50) required 4.3 µM.
With `Brc1ccc(CCC2(Cn3ccnc3)OCCO2)cc1`, the Ratio IC50 in the test listed under Rattus norvegicus was greater than 52.6. This compound also came in with an IC50 against Heme oxygenase 2 greater than 100 µM.
On to `Nc1ccc(SC[C@@H]2CO[C@](CCc3ccc(Cl)cc3)(Cn3ccnc3)O2)cc1` [AZALANSTAT], for which the Ratio IC50 in the test filed under Rattus norvegicus came out at 4.6. Further, the IC50 against Heme oxygenase 2 is 24.5 µM; against Heme oxygenase 1 it was 5.3 µM.
`O=C(CCc1ccc(Br)cc1)Cn1ccnc1` came in with an inhibition in test [1] of 60%. Besides, the IC50 at Heme oxygenase 2 worked out at 9.5 µM.
As for `O=C(CCc1ccccc1)Cn1ccnc1`, the inhibition in test [1] was 60%; in test [4], 80%.
At Heme oxygenase 2, `OC(CCc1ccc(I)cc1)Cn1ccnc1` (stereo not given) came in with a half-inhibitory concentration (IC50) of 1.8 µM.
As to `OC(CCc1ccc(Cl)cc1)Cn1ccnc1` (stereo not given), the Ratio IC50 in the test filed under Rattus norvegicus was found to be 8. In addition, the inhibition in test [1] turned out to be 90%.
On to `Fc1ccc(CCC2(Cn3ccnc3)OCCO2)cc1`, for which the Ratio IC50 in the test filed under Rattus norvegicus was greater than 26.3. For the same compound, the IC50 at Heme oxygenase 2 is greater than 100 µM; at Heme oxygenase 1, 3.8 µM.
For the compound `O=C(CCc1ccc(F)cc1)Cn1ccnc1`, in the test listed under Rattus norvegicus, the Ratio IC50 was 1.4. Besides, the inhibition turned out to be 60% in test [1], 10% in test [3] and 80% in test [4]. Besides, inhibition against Heme oxygenase 2 was half-maximal at 1.9 µM (IC50).

The term IC50 denotes the midpoint of a concentration-inhibition curve. In general, inhibition refers to the relative decrease from the control value, in per cent.
